Active and inactive are the calls of the source. No cut-off for these calls is given here.
Assays:
[1] = AUC (0 to t) in female Sprague-Dawley rat at 0.5 mg/kg, iv measured for 36 hrs by LC-MS/MS analysis; format: ADME, organism-based; design: dose 0.5 mg/kg, time 36 hrs; conditions: in vivo
Summary of the method: (§1)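 Sprague-Dawley rats (200–220 g), three per sex per route, were dosed at 0.5 mg/kg IV or 5 mg/kg PO in DMSO/Tween-80/water (1:5:94). Heparinized blood was drawn from 5 min to 36 h after IV dosing and from 1 h to 36 h after oral dosing. Plasma was deproteinized with methanol (2% HCl) plus carbamazepine internal standard, measured by LC-MS/MS, and reported as mean ± SD.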

[2] = AUC (0 to t) in female Sprague-Dawley rat at 5 mg/kg, po measured for 36 hrs by LC-MS/MS analysis; format: ADME, organism-based; design: dose 5 mg/kg, time 36 hrs; conditions: in vivo; summary of the method: as §1
[3] = Tmax in female Sprague-Dawley rat at 5 mg/kg, po measured for 36 hrs by LC-MS/MS analysis; format: ADME, organism-based; conditions: in vivo
Summary of the method: (§2)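 Sprague-Dawley rats (200–220 g), three males and three females per route group. Dosed 5 mg/kg orally or 0.5 mg/kg IV as a solution in DMSO/T-80/H2O (1:5:94 by volume). Heparinized blood was drawn from 5 min to 36 h after IV and 1–36 h after oral dosing. Plasma was protein-precipitated with methanol (2% HCl) plus carbamazepine internal standard and assayed by LC-MS/MS. Parameters were taken from concentration-time data; n = 3 per sex, mean ± SD.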

[4] = Half life in male Sprague-Dawley rat at 5 mg/kg, po measured for 36 hrs by LC-MS/MS analysis; format: ADME, organism-based; conditions: in vivo
[5] = Volume of distribution at steady state in male Sprague-Dawley rat at 0.5 mg/kg, iv measured for 36 hrs by LC-MS/MS analysis; format: ADME, organism-based; conditions: in vivo, read-out: Vdss; summary of the method: as §2
[6] = Volume of distribution at steady state in female Sprague-Dawley rat at 0.5 mg/kg, iv measured for 36 hrs by LC-MS/MS analysis; format: ADME, organism-based; conditions: in vivo; summary of the method: as §2
[7] = Oral bioavailability in male Sprague-Dawley rat at 5 mg/kg measured for 36 hrs by LC-MS/MS analysis; format: ADME, organism-based; conditions: in vivo; summary of the method: as §2
[8] = test system: BT-549; assay: Induction of apoptosis in human BT-549 cells assessed as PARP cleavage at 0.5 uM measured after 6 hrs by western blot assay; format: functional, cell-based
Summary of the method: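 Cells exposed to 0.5 µM for 6 h. Lysates resolved by SDS-PAGE and blotted to PVDF, blocked in 5% milk/TBST, probed with primary antibodies at 1:1000, ECL detection. Apoptosis scored as the densitometric ratio of cleaved PARP band to intact PARP band; mean ± SD, n = 3.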

[9] = test system: SW-620; assay: Induction of apoptosis in human SW-620 cells assessed as viable cells at 0.5 uM measured after 6 hrs by Annexin V-FITC/PI staining based flow cytometry method (reference value: 98.37%); format: functional; conditions: read-out: Activity
Summary of the method: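 Cells seeded at 1×10^6 per well and treated with 0.5 µM for 6 h. Floating and adherent cells pooled, stained with Annexin V-FITC for 10 min and propidium iodide for 5 min, then analysed immediately by flow cytometry in FITC and PC5.5 channels. Mean ± SD, n = 3.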

[10] = test system: MEF; assay: Induction of apoptosis in wild type mouse MEF cells assessed as PARP cleavage at 0.5 uM measured after 6 hrs by western blot assay; format: functional, cell-based
Summary of the method: (§3)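 Wild-type, Nur77−/− or Bcl-2−/− mouse embryonic fibroblasts grown in DMEM with 10% FBS and treated with 0.5 µM for 6 h. PARP cleavage detected by western blot, primary antibodies at 1:1000, ECL.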

[11] = test system: MEF; assay: Induction of apoptosis in mouse MEF cells lacking Nur77 assessed as PARP cleavage at 0.5 uM measured after 6 hrs by western blot assay; format: functional, cell-based; summary of the method: as §3
[12] = target: Nuclear receptor subfamily 4immunitygroup A member 1 (Homo sapiens, UniProt P22736); assay: Modulation of GFP-Nur77 (unknown origin) transfected in human HEK293T cells co-transfected with Flag-tagged Bcl2 assessed as interaction of Nur77 with Bcl2 in mitochondria at 0.5 uM measured after 2 hrs by confocal microscopy; conditions: filed as modulator
Summary of the method: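 HEK293T cells were lipofectamine-cotransfected with Flag-Bcl-2 and GFP-Nur77 or GFP-Nur77-LBD, then given 0.5 μM compound for 2 h. Cells were fixed in 4% paraformaldehyde, permeabilised with 0.1% Triton X-100, blocked in 1% BSA and stained with anti-Flag plus DAPI. Mitochondrial colocalisation with Bcl-2 was read by confocal microscopy.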

Chain of Nuclear receptor subfamily 4immunitygroup A member 1 (P22736 whole entry, the tested form may be a part): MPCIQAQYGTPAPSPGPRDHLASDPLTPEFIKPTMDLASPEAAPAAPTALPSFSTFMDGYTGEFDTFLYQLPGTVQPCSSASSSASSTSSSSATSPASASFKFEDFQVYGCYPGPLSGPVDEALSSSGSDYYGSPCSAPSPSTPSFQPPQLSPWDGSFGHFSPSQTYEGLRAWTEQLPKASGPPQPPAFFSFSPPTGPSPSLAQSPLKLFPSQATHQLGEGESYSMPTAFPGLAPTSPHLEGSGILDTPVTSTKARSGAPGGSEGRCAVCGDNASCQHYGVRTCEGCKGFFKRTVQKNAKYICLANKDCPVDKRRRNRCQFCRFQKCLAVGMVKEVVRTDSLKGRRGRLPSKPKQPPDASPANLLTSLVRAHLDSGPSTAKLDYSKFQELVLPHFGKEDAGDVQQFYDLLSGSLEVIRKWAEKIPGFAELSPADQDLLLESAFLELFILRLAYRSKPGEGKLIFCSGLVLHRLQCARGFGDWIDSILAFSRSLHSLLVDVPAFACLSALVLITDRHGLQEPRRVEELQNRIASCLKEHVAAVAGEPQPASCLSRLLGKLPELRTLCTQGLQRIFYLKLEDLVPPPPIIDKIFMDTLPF

AUC(0-t) at 36 h [1] [ng·h/mL]	AUC(0-t) at 36 h [2] [ng·h/mL]	Tmax [3] [h]	half-life [4] [h]	Vd [5] [L/kg]	Vdss [6] [L/kg]	bioavailability [7] [%]	Activity [12]	SMILES	Activity [8]	viability at 0.5 µM [9] [%]	Activity [10]	Activity [11]
1730	3950	5.33	5.28	2.56	2.38	20.1		CS(=O)(=O)[O-].FC(F)(F)c1ccc([C+](c2c[nH]c3ccccc23)c2c[nH]c3ccccc23)cc1				
							Active	CS(=O)(=O)[O-].Cn1cc([C+](c2ccc(C(F)(F)F)cc2)c2c[nH]c3ccccc23)c2ccccc21	Active	7.08	Active	inactive

From ChEMBL document CHEMBL4819003, “Optimization of novel oxidative DIMs as Nur77 modulators of the Nur77-Bcl-2 apoptotic pathway” (Eur J Med Chem, 2021)
